The test system of data set [1] is Rattus norvegicus. Put plainly: Antiinflammatory effect (oral administration), on zymosan-induced rat paw edema at 25 mg/kg. The format is functional. In a few lines: (§1)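 Oral dosing in 5% arabic gum suspension to male Wistar rats (~150 g, n=5) 1 h before subplantar injection of 1% zymosan in saline into the hind paw. Paw volume was read by plethysmograph before dosing and 4 h after zymosan.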

The subject of data set [2] is Rattus norvegicus. In words: Antiinflammatory effect in rat paw edema model following 50 mg/kg p.o. administration. The format is functional. To be noted: route oral.
In data set [3] the test system is Rattus norvegicus. Put plainly: Antiinflammatory effect (oral administration), on rat reversed passive Arthus reaction-induced paw edema at 5 mg/kg. In kind it is functional. The procedure, abridged: (§2)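 Reversed passive Arthus: male Wistar rats (~150 g, n=5) were dosed orally with compound in 5% arabic gum. Paw volume was measured by plethysmograph before dosing and 2 h after antigen. % inhibition was calculated vs controls, and ED50 came from log-dose linear regression.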

The test system of data set [4] is Rattus norvegicus. Put plainly: Antiinflammatory effect of the compound(oral administration) on rat paw edema model(carrageenan-induced paw edema) at 50 mg/kg. The format is functional. On the technique in general: In the carrageenan paw model, swelling and tenderness develop within hours.
Data set [5] deals with Rattus norvegicus. Put plainly: Antiinflammatory effect (oral administration) on rat paw edema model (reversed passive Arthus reaction-induced paw edema) at 10 mg/kg. In kind it is functional. In a few lines: as §2
For data set [6], the system named is Rattus norvegicus. Put plainly: Dose of the compound (oral administration) showing antiinflammatory effect on rat paw edema model (carrageenan-induced paw edema, CPE). In kind it is functional.
In data set [7] the test system is Rattus norvegicus. Put plainly: Dose of the compound (oral administration) showing antiinflammatory effect on rat paw edema model (reversed passive Arthus reaction-induced paw edema, RPAR). The format is functional. The procedure, abridged:
as §2

Another data set deals with Mus musculus. Put plainly: Acute lethal toxicity (peroral administration), determined by observing the mortality for 7 days after the administration in mouse. The format is organism-based. Conditions: in vivo, po, 168 h. The procedure, abridged: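 Male dd mice of 20-25 g, three per group, given compound by mouth once. Mortality followed for 7 days, and the minimum lethal dose (MLD) was recorded in mg/kg po.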

The test system of data set [8] is Rattus norvegicus. Put plainly: Oral dose required for antiinflammatory effect on zymosan induced rat paw edema. The format is functional. In a few lines: as §1

Where only a bound is given, the exact number is not on record here.

The record followed here is ChEMBL document CHEMBL1126191, “New antiinflammatory agents. 2. 5-Phenyl-3H-imidazo[4,5-c][1,8]naphthyridin-4(5H)-ones: a new class of nonsteroidal antiinflammatory agents with potent activity like glucocorticoids” (J Med Chem, 1992).

In the case of `Cc1ccc(C)c(Cn2cnc3c4cccnc4n(-c4ccccc4)c(=O)c32)c1`, the inhibition in vivo (usually the change of the read-out against control, counted positive when it falls) at 25 mg/kg in the data set on Rattus norvegicus [1] came to 10.1%. In addition, in the data set with Rattus norvegicus [2], the inhibition in vivo at 50 mg/kg is 1.2%. For the same compound, the inhibition in vivo at 5 mg/kg with Rattus norvegicus [3] was -3.5%.

As for `Cc1cccc(Cn2cnc3c4cccnc4n(-c4ccccc4)c(=O)c32)c1`, the inhibition in vivo at 25 mg/kg in the data set on Rattus norvegicus [1] was determined as 33.3%. Moreover, the inhibition in vivo at 50 mg/kg in the data set with Rattus norvegicus [4] stood at 18.4%. Moreover, in the data set with Rattus norvegicus [5], the inhibition in vivo at 10 mg/kg is 33.5%.

For the compound `CCOCCn1cnc2c3cccnc3n(-c3ccccc3)c(=O)c21`, the inhibition in vivo at 25 mg/kg in the data set on Rattus norvegicus [1] was found to be 57.4%. In addition, the figures for the ED40 in the data set on Rattus norvegicus [6] and in the data set with Rattus norvegicus [8] were 15.5 mg/kg and 6 mg/kg, respectively. In addition, the inhibition in vivo at 50 mg/kg in the data set with Rattus norvegicus [4] amounted to 56.7%. For the same compound, the ED50 – broadly, the dose at which the effect has come halfway, by size or by number of responders – in the data set with Rattus norvegicus [7] came out at 3.2 mg/kg. In addition, the MLD with Mus musculus is > 300 mg/kg. In addition, the inhibition in vivo at 5 mg/kg in the data set on Rattus norvegicus [3] was 50.3%.

As to `O=c1c2c(ncn2C/C=C/c2ccccc2)c2cccnc2n1-c1ccccc1`, in the data set on Rattus norvegicus [1], the inhibition in vivo at 25 mg/kg came to 34.2%. In addition, in the data set with Mus musculus, the MLD is > 300 mg/kg. Besides, the inhibition in vivo at 50 mg/kg in the data set with Rattus norvegicus [2] is 26.3%. For the same compound, the inhibition in vivo at 5 mg/kg in the data set on Rattus norvegicus [3] turned out to be 17.5%.

In the case of `COc1ccc(Cn2cnc3c4cccnc4n(-c4ccccc4)c(=O)c32)cc1`, in the data set with Rattus norvegicus [1], the inhibition in vivo at 25 mg/kg amounted to 66.9%. For the same compound, the 50% effect level in the data set on Rattus norvegicus [7] (ED50) was put at a dose of 2.3 mg/kg. For the same compound, the MLD in the data set on Mus musculus is > 300 mg/kg. In the data set with Rattus norvegicus [8], this compound yielded an ED40 of 0.93 mg/kg. Also, the inhibition in vivo at 50 mg/kg in the data set with Rattus norvegicus [2] is 37.8%. Further, the inhibition in vivo at 5 mg/kg with Rattus norvegicus [3] was found to be 59.2%.

On to `CC(=O)Cn1cnc2c3cccnc3n(-c3ccccc3)c(=O)c21`, for which the inhibition in vivo at 25 mg/kg with Rattus norvegicus [1] stood at 53.7%. The ED40 stood at 40 mg/kg in the data set on Rattus norvegicus [6] and 3.9 mg/kg in the data set on Rattus norvegicus [8]. For the same compound, the inhibition in vivo at 50 mg/kg in the data set with Rattus norvegicus [4] came to 41.3%. In the data set on Rattus norvegicus [7], the ED50 was 4.5 mg/kg. In the data set with Mus musculus, the MLD was > 200 mg/kg. Besides, in the data set with Rattus norvegicus [3], the inhibition in vivo at 5 mg/kg turned out to be 57.7%.

As for `CCn1cnc2c(=O)n(-c3ccccc3)c3ncccc3c21`, in the data set on Rattus norvegicus [1], the inhibition in vivo at 25 mg/kg worked out at 13.5%. Besides, the MLD in the data set with Mus musculus is > 300 mg/kg. Moreover, in the data set with Rattus norvegicus [3], the inhibition in vivo at 5 mg/kg is 3.5%.

Regarding `CCOC(=O)Cn1cnc2c3cccnc3n(-c3ccccc3)c(=O)c21`, the inhibition in vivo at 25 mg/kg in the data set with Rattus norvegicus [1] turned out to be 5%. In addition, the inhibition in vivo at 50 mg/kg in the data set with Rattus norvegicus [4] is 23.1%. The inhibition in vivo at 5 mg/kg in the data set on Rattus norvegicus [3] was found to be 9.9%.

In the case of `CC(O)Cn1cnc2c3cccnc3n(-c3ccccc3)c(=O)c21` (stereo unspecified), the inhibition in vivo at 25 mg/kg with Rattus norvegicus [1] is 74.7%. Also, the results for the ED40 in the data set with Rattus norvegicus [6] and in the data set on Rattus norvegicus [8] were 7.8 mg/kg and 4.5 mg/kg, respectively. For the same compound, the inhibition in vivo at 50 mg/kg in the data set with Rattus norvegicus [4] is 48%. In addition, the ED50 in the data set with Rattus norvegicus [7] stood at 1.9 mg/kg. In the data set with Mus musculus, this compound gave an MLD of 300 mg/kg. Besides, the inhibition in vivo at 5 mg/kg in the data set on Rattus norvegicus [3] amounted to 61.8%.

In the case of `O=c1c2c(ncn2Cc2cccc(Br)c2)c2cccnc2n1-c1ccccc1`, in the data set with Rattus norvegicus [5], the inhibition in vivo at 10 mg/kg is 17.2%. For the same compound, in the data set on Rattus norvegicus [2], the inhibition in vivo at 50 mg/kg came out at 26.9%.

With `O=c1c2c(ncn2Cc2cccc([N+](=O)[O-])c2)c2cccnc2n1-c1ccccc1`, the inhibition in vivo at 25 mg/kg with Rattus norvegicus [1] amounted to 35.7%. Further, in the data set with Rattus norvegicus [2], the inhibition in vivo at 50 mg/kg is 33.1%. Besides, the inhibition in vivo at 5 mg/kg in the data set with Rattus norvegicus [3] came out at 43.9%.

For `O=c1c2c(ncn2Cc2ccc([N+](=O)[O-])cc2)c2cccnc2n1-c1ccccc1`, the inhibition in vivo at 25 mg/kg in the data set on Rattus norvegicus [1] worked out at 45.6%. In the data set with Mus musculus, the MLD is > 300 mg/kg. The compound also had an ED40 in the data set on Rattus norvegicus [8] of 3.5 mg/kg. In addition, the inhibition in vivo at 50 mg/kg in the data set with Rattus norvegicus [2] amounted to 35.9%. The inhibition in vivo at 5 mg/kg with Rattus norvegicus [3] stood at 22.2%.

Consider `CCCCn1cnc2c3cccnc3n(-c3ccccc3)c(=O)c21`, for which, in the data set with Rattus norvegicus [1], the inhibition in vivo at 25 mg/kg was determined as 55.5%. In addition, the ED40 came to 15.4 mg/kg with Rattus norvegicus [6] and 2.1 mg/kg with Rattus norvegicus [8]. For the same compound, the inhibition in vivo at 50 mg/kg in the data set on Rattus norvegicus [4] was found to be 45.8%. In the data set on Rattus norvegicus [7], this compound showed an ED50 of 4.8 mg/kg. The same compound had an MLD in the data set on Mus musculus of 300 mg/kg. In addition, the inhibition in vivo at 5 mg/kg with Rattus norvegicus [3] came out at 49.9%.

Regarding `Cc1nc2c3cccnc3n(-c3ccccc3)c(=O)c2n1Cc1ccccc1`, the inhibition in vivo at 25 mg/kg with Rattus norvegicus [1] turned out to be 19.2%. Moreover, the inhibition in vivo at 50 mg/kg in the data set on Rattus norvegicus [4] was 4.7%. Moreover, the inhibition in vivo at 5 mg/kg in the data set with Rattus norvegicus [3] was determined as 6.5%.

In the case of `Cc1ccc(Cn2cnc3c4cccnc4n(-c4ccccc4)c(=O)c32)cc1`, the inhibition in vivo at 25 mg/kg with Rattus norvegicus [1] was found to be 56.2%. The same compound showed an ED50 with Rattus norvegicus [7] of 1.9 mg/kg. Also, the MLD in the data set on Mus musculus was > 300 mg/kg. The compound further came in with an ED40 in the data set with Rattus norvegicus [8] of 3.5 mg/kg. The inhibition in vivo at 50 mg/kg with Rattus norvegicus [2] was found to be 39.2%. Further, the inhibition in vivo at 5 mg/kg in the data set with Rattus norvegicus [3] worked out at 67.4%.

Regarding `COc1cccc(Cn2cnc3c4cccnc4n(-c4ccccc4)c(=O)c32)c1`, the inhibition in vivo at 25 mg/kg with Rattus norvegicus [1] was determined as 43.5%. The inhibition in vivo at 10 mg/kg in the data set with Rattus norvegicus [5] came to 24%. Further, the inhibition in vivo at 50 mg/kg in the data set on Rattus norvegicus [2] worked out at 13%.

Consider `C[C@]12C=CC(=O)C=C1CC[C@@H]1[C@@H]2[C@@H](O)C[C@@]2(C)[C@H]1CC[C@]2(O)C(=O)CO` [PREDNISOLONE], for which the values for the ED40 with Rattus norvegicus [6] and in the data set on Rattus norvegicus [8] were 4.7 mg/kg and 1.2 mg/kg, respectively. In the data set on Rattus norvegicus [7], the ED50 was found to be 74.2 mg/kg. In addition, in the data set with Mus musculus, the MLD is > 300 mg/kg.
